Source: ChEMBL document CHEMBL2375329, “A diazen-1-ium-1,2-diolate analog of 7-azabenzobicyclo[2.2.1]heptane: synthesis, nitric oxide and nitroxyl release, in vitro hemodynamic, and anti-hypertensive studies” (Bioorg Med Chem Lett, 2013)
One block for each compound: values may come before it.

How the values were obtained:
[1] = Induction of HNO release in phosphate buffer saline after 48 hrs by phosphine-trapping based LC-MS assay relative to control; format: physicochemical
In short: (§1)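 Test compound (20 µM final) was incubated in PBS pH 7.4 containing 7.5% DMSO with a phosphine HNO trap (1 mM final) and 4-hydroxybenzophenone internal standard (5.05 µM), in a sealed vial at 37 °C for 2 h or 48 h. The reaction was quenched with H2O2, dried, and redissolved in methanol. HNO-derived amide was quantified by ESI-negative LC-MS against a standard curve. % is of a theoretical 1 mol HNO/mol, mean of triplicates.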

[2] = Induction of HNO release in phosphate buffer saline after 2 hrs by phosphine-trapping based LC-MS assay relative to control; format: physicochemical; in short: as §1
[3] = Induction of nitric oxide release in phosphate buffer solution after 1.5 hrs by Griess method relative to control; format: physicochemical
In short: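 Test compound at 5.0×10^-2 mM was incubated in phosphate buffer pH 7.4 at 37 °C for 1.5 h. NO was estimated indirectly as nitrite by the Griess reaction. % nitrite is based on a theoretical maximum of 2 mol NO/mol compound, mean of n = 3.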

[4] = Induction of nitric oxide release in phosphate buffer solution after 4 hrs by Griess method relative to control; format: physicochemical
In short: (§2)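 Test compound at 5.0 × 10^-2 mM in PBS pH 7.4 at 37 °C for 2 or 4 h. Nitrite formed from NO was quantified by the Griess reaction and expressed as % of a theoretical maximum of 2 mol NO/mol compound; mean of n = 3.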

[5] = Induction of nitric oxide release in phosphate buffer solution after 2 hrs by Griess method relative to control; format: physicochemical; in short: as §2
[6] = Induction of nitric oxide release in phosphate buffer solution after 2 to 4 hrs by Griess method relative to control; format: physicochemical; in short: as §2
[7] = Induction of HNO release in phosphate buffer saline after 2 to 4 hrs by phosphine-trapping based LC-MS assay relative to control; format: physicochemical
In short: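 HNO trapping assay. Test compound at 20 µM with phosphine trap at 1 mM and 4-hydroxybenzophenone internal standard at 5.05 µM, in PBS pH 7.4 containing 7.5% DMSO, sealed, 37 °C. Quenched with H2O2, then dried and redissolved in methanol. HNO-derived amide quantified by ESI-negative LC-MS against a standard curve (0.2-10 µg/mL). Result is % of 1 mol HNO/mol compound; mean of triplicates.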

[8] = Half life of the compound in phosphate buffered saline at 300 uM after 24 hrs at pH 7.4 by diazeniumdiolate chromophore-based UV-Vis spectrophotometric analysis; format: physicochemical
In short: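 Compound at 300 µM final (added from 6 mM DMSO stock; 5% DMSO final) in pH 7.4 phosphate buffer, stirred at 37 °C for 0-24 h. Spectra scanned at 200-400 nm over time. Decay of the diazeniumdiolate absorbance at 259 nm was fitted as first order by linear regression of ln(At − A∞) versus time, and t1/2 = ln2/k.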

Mus musculus [9] = assay: Antihypertensive activity in C57 black mouse assessed as diastolic blood pressure at 13.7 to 60.345 umol/kg, po after 3 hrs (reference value: 77.2 +/- 11.3 mmHg); format: functional, Artery
Mus musculus [10] = assay: Antihypertensive activity in C57 black mouse assessed as diastolic blood pressure at 13.7 to 60.345 umol/kg, po after 6 hrs (reference value: 85.3 +/- 11.5 mmHg); format: functional, Artery
Mus musculus [11] = assay: Antihypertensive activity in C57 black mouse assessed as mean blood pressure at 13.7 to 60.345 umol/kg, po after 3 hrs (reference value: 97.5 +/- 8.7 mmHg); format: functional
Heart [12] = assay: Ionotropic activity in C57BL/6 mouse heart assessed as decrease in heart rate at 10 uM after 20 mins by hemodynamic analysis relative to control; format: functional; design: scale not given: the % may be the effect or the level left
In short: (§3)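 Isolated C57BL/6 mouse hearts perfused retrogradely (Langendorff) at constant pressure (90 cm H2O) with 95% O2/5% CO2-aerated Krebs-Henseleit buffer at 37 °C. After 20 min stabilization, hearts were perfused with compound at 10 or 100 µM for 20 min. Measured: heart rate, rates of contraction and relaxation, LVDP and coronary flow. Comparison to baseline; mean ± SEM, n = 4.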

Mus musculus [13] = assay: Antihypertensive activity in C57 black mouse assessed as mean blood pressure at 13.7 to 60.345 umol/kg, po after 6 hrs (reference value: 105.7 +/- 9.3 mmHg); format: functional
Mus musculus [14] = assay: Antihypertensive activity in C57 black mouse assessed as mean blood pressure at 13.7 to 60.345 umol/kg, po after 1 hr (reference value: 106 +/- 11 mmHg); format: functional
Heart [15] = assay: Positive ionotropic activity in C57BL/6 mouse heart assessed as left ventricular developing pressure at 100 uM after 20 mins by hemodynamic analysis (reference value: 169 +/- 2 cmH2O); format: functional; in short: as §3
Heart [16] = assay: Ionotropic activity in C57BL/6 mouse heart assessed as rate of relaxation at 100 uM after 20 mins by hemodynamic analysis (reference value: -3318 +/- 161 cmH2O/ms); format: functional; in short: as §3
Heart [17] = assay: Ionotropic activity in C57BL/6 mouse heart assessed as increase in rate of relaxation at 10 uM after 20 mins by hemodynamic analysis relative to control; format: functional; design: scale not given: the % may be the effect or the level left; in short: as §3
Heart [18] = assay: Ionotropic activity in C57BL/6 mouse heart assessed as coronary flow rate at 100 uM after 20 mins by hemodynamic analysis (reference value: 2.62 +/- 0.1 ml/min); format: functional; in short: as §3
Mus musculus [19] = assay: Antihypertensive activity in C57 black mouse assessed as systolic blood pressure at 13.7 to 60.345 umol/kg, po after 1 hr (reference value: 126.5 +/- 9.4 mmHg); format: functional, Artery
Mus musculus [20] = assay: Effect on cardiac hemodynamic parameter in C57 black mouse assessed as heart rate at 13.7 to 60.345 umol/kg, po after 1 hr (reference value: 449 +/- 40 bpm); format: functional
Mus musculus [21] = assay: Antihypertensive activity in C57 black mouse assessed as systolic blood pressure at 13.7 to 60.345 umol/kg, po after 3 hrs (reference value: 118.3 +/- 6.1 mmHg); format: functional, Artery
Mus musculus [22] = assay: Effect on cardiac hemodynamic parameter in C57 black mouse assessed as heart rate at 13.7 to 60.345 umol/kg, po after 3 hrs (reference value: 448 +/- 72 bpm); format: functional
Heart [23] = assay: Ionotropic activity in C57BL/6 mouse heart assessed as heart rate at 100 uM after 20 mins by hemodynamic analysis (reference value: 342 +/- 11 bpm); format: functional; in short: as §3
[24] = Ratio of IPA/No half life to compound half life in phosphate buffered saline at pH 7.4; format: physicochemical; conditions: buffer
Heart [25] = assay: Ionotropic activity in C57BL/6 mouse heart assessed as increase in coronary flow rate at 10 uM after 20 mins by hemodynamic analysis relative to control; format: functional; in short: as §3
Mus musculus [26] = assay: Antihypertensive activity in C57 black mouse assessed as systolic blood pressure at 13.7 to 60.345 umol/kg, po after 6 hrs (reference value: 126.2 +/- 7.2 mmHg); format: functional, Artery
Heart [27] = assay: Ionotropic activity in C57BL/6 mouse heart assessed as increase in rate of contraction at 10 uM after 20 mins by hemodynamic analysis relative to control; format: functional; in short: as §3
Heart [28] = assay: Ionotropic activity in C57BL/6 mouse heart assessed as rate of contraction at 100 uM after 20 mins by hemodynamic analysis (reference value: 4178 +/- 141 cmH2O/ms); format: functional; in short: as §3
Mus musculus [29] = assay: Antihypertensive activity in C57 black mouse assessed as diastolic blood pressure at 13.7 to 60.345 umol/kg, po after 1 hr (reference value: 85.5 +/- 12.6 mmHg); format: functional, Artery
Heart [30] = assay: Positive ionotropic activity in C57BL/6 mouse heart assessed as increase in left ventricular developing pressure at 10 uM after 20 mins by hemodynamic analysis relative to control; format: functional; in short: as §3
Mus musculus [31] = assay: Effect on cardiac hemodynamic parameter in C57 black mouse assessed as heart rate at 13.7 to 60.345 umol/kg, po after 3 hrs (reference value: 439 +/- 73 bpm); format: functional

Activity [1]: 5.1% | Activity [2]: 5.4% | Activity [3]: 62%
Compound: CC(C)N[N+]([O-])=N[O-].[Na+]

Activity [1]: 85.7% | Activity [2]: 85.9% | Activity [4]: 20.8% | Activity [5]: 21.3%
Compound: [Na+].[Na+].[O-][N+]([O-])=NO [ANGELI'S SALT]

Compound: CN(N=O)c1ccc(C#N)cc1
Activity [6]: 100%

Compound: CN(c1ccc(C#N)cc1)N(O)N=O
Activity [7]: 100% | half-life at 300 µM [8]: 11 min

Compound: [Na+].[O-]/N=[N+](/[O-])N1C2CCC1c1ccccc12
Activity (Mus musculus [9]): 75.4 mmHg | Activity (Mus musculus [10]): 87.2 mmHg | Activity (Mus musculus [11]): 85.8 mmHg | Activity (Heart [12]): 22% | Activity (Mus musculus [13]): 101.1 mmHg | Activity (Mus musculus [14]): 82.3 mmHg | Activity (Heart [15]): 213 cmH2O | Activity (Heart [16]): -3945 cmH2O/ms | Activity (Heart [17]): 9% | Activity (Heart [18]): 3.92 mL/min | Activity (Mus musculus [19]): 105.5 mmHg | Activity (Mus musculus [20]): 605 bpm | Activity (Mus musculus [21]): 106.5 mmHg | Activity (Mus musculus [22]): 554 bpm | half-life at 300 µM [8]: 17.8 min | Activity (Heart [23]): 307 bpm | Activity [1]: 20.2% | Ratio [24]: 7.7 | Activity (Heart [25]): 53% | Activity [2]: 22.3% | Activity (Mus musculus [26]): 128.9 mmHg | Activity (Heart [27]): 30% | Activity [4]: 21.5% | Activity (Heart [28]): 5547 cmH2O/ms | Activity (Mus musculus [29]): 70.6 mmHg | Activity (Heart [30]): 24% | Activity [5]: 19% | Activity (Mus musculus [31]): 466 bpm
